Source: PubChem BioAssay (several laboratories)
The list is not random: actives were taken first. Their share in the collection is about 1.7%.
CSN inh: inhibitors of CSN-mediated cullin deneddylation, primary screen, biochemical, fluorescence polarization, uHTS. Purified CSN, SCF-Nedd8-OG deneddylation. inhibition, % at 12.5 µM. 360,000 tested, 0.38% active. AID 651999, 2013;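 active = pattern-corrected inhibition above about 35%, with an unprinted fluorescence ratio check between 0.5 and 1.5, limit read from the data, passing the limit was not always enough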;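 also: 0% = enzyme with substrate and 100% = substrate without enzyme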
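Material: purified human Csn5 enzyme expressed in HEK293T cells / Medium: Tris buffer pH 7.5, NaCl, DTT, Tween-20, trehalose, ovalbumin / Compound dosing: 12.5 µM single point / Schedule: 90 min incubation of compound, enzyme and substrate at room temperature / Signal: fluorescence polarization of the substrate / Control set: no-enzyme wells high, enzyme-with-substrate wells low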
IDE cell activ: human IDE activators in live cells, primary screen, fluorescence polarization, HEK cells, FAbeta-B substrate | Insulin-degrading enzyme (Homo sapiens), P14735 | FAbeta-B cleavage; 0% vehicle, 100% cell-free pure enzyme wells | activation, % at 5.96 µM | 340,000 tested, 0.073% active | AID 493087, 2011;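 active = activation above the mean of all tested compounds plus 3 SD, set per screening campaign, cut at about 17% in these data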
HNF4A DNA FP: change in binding of human HNF4A to DNA, primary screen, biochemical, fluorescence polarization, FITC-DNA | Hepatocyte nuclear factor 4-alpha (Homo sapiens), P41235 | 1 h | activity change, % at 10 µM | 360,000 tested, 0.3% active | AID 1224865, 2016; in the data active = activity change above about 30%, passing the limit was not always enough
Rpn11 block: Rpn11 (PSMD14) deubiquitinase inhibitors, primary screen, biochemical, fluorescence polarization, uHTS | 26S proteasome non-ATPase regulatory subunit 14 (Homo sapiens), O00487 | human 26S proteasome, Ub4-pepOG fluorescence polarization; 20S core pre-blocked with epoxomicin | inhibition, % at 20 µM | 360,000 tested, 0.59% active;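 active = inhibition at 20 µM, scaled to each plate's controls, above about 33%, limit read from the data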
TPT1 inhibitor: Candida albicans TPT1 enzyme inhibitors, primary screen, biochemical, fluorescence polarization; tRNA 2'-phosphotransferase TPT1 (Candida albicans SC5314); recombinant caTPT1, FP RNA substrate dephosphorylation; inhibition, % at 5 µM; 300,000 tested, 0.81% active; AID 1962, 2009;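 active = inhibition above the mean of all tested compounds plus 3 SD, set per screening campaign, cut at about 24% in these data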;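 also: plate controls were DMSO alone for no effect and ferristatin control at 100 nM for full effect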
IDE inh: human IDE inhibitors in live cells, primary screen, fluorescence polarization, HEK cells, FAbetaB substrate. inhibition, % at 5.59 µM. Insulin-degrading enzyme (Homo sapiens), P14735. 320,000 tested, 0.41% active. FAbetaB cleavage;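 active = percent inhibition above the average of all tested compounds plus 3 SD, set per screening campaign, cut at about 16% in these data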;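 also: IDE supplied by intact live HEK cells; FP after avidin binding of uncleaved biotin substrate so inhibition keeps polarization high; 0% = DMSO wells and 100% = 60 µM reference IDE inhibitor Ii1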
Rpn11 inh conf: Rpn11 (PSMD14) deubiquitinase inhibitors, confirmation, biochemical, fluorescence polarization, single concentration | shares compounds with Rpn11 block | purified human 26S proteasome, Ub4-pepOG fluorescence polarization; proteasome pretreated with epoxomicin | inhibition, % at 20 µM | 1,900 tested, 29% active
MMP-2 inh: MMP-2 enzyme inhibition, confirmation, counter-screen for RPN11 inhibitor project, biochemical, fluorescence, single concentration. shares compounds with Rpn11 block. recombinant MMP-2, FRET peptide cleavage fluorescence. inhibition, % at 20 µM. 1,900 tested, 4% active;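 also: human MMP-2 activated beforehand with APMA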
Thrombin FP: bovine thrombin protease inhibition, confirmation, counter-screen for Rpn11 inhibitor project, biochemical, fluorescence polarization, single concentration; shares compounds with Rpn11 block; bovine thrombin cleavage of Ub4-pepOG; inhibition, % at 20 µM; 1,900 tested, 13% active; AID 602333, 2012;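 active = mean inhibition at least 40% at 20 µM, or signal 3 deviations below plate average, so some actives read negative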;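 also: plate controls were thrombin with DMSO for no effect and buffer wells lacking thrombin for full effect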
Target sequence (P00735 whole entry, looked up): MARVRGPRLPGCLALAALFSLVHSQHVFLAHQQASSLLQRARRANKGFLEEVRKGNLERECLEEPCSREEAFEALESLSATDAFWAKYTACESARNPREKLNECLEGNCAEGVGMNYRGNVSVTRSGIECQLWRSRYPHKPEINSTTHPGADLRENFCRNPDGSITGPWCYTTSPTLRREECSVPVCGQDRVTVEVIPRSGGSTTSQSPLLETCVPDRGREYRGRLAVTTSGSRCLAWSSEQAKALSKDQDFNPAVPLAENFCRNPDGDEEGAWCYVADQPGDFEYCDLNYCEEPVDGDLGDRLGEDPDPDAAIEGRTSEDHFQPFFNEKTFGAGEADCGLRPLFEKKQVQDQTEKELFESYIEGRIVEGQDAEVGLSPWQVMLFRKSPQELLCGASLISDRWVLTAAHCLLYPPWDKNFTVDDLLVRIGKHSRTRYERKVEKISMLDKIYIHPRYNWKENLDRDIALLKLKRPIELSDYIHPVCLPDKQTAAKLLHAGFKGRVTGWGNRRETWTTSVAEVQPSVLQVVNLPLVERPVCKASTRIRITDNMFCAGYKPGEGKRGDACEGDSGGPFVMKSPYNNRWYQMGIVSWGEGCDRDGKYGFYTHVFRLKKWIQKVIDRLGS
Numbers without * were called inactive; / = no result given; + = active, no number. Rule as the data show it, unless noted: active = inhibition above about 40%; inactive = the rest.

SMILES | CSN inh | IDE cell activ | HNF4A DNA FP | Rpn11 block | TPT1 inhibitor | IDE inh | Rpn11 inh conf | MMP-2 inh | Thrombin FP
CCNC(=S)N1CCC(C(=O)c2ccc(F)cc2)CC1 | -2 | / | -1 | 2 | / | / | / | / | /
Cc1ncc([N+](=O)[O-])n1CC(=O)N/N=C/c1ccc(F)cc1 | -3 | -2 | 4 | -3 | -3 | 5 | / | / | /
Cc1cc2c(=O)n(Cc3ccco3)c(SCC(=O)c3ccc(Cl)s3)nc2s1 | -2 | 8 | -3 | 40* | 2 | -1 | -10 | -46 | -6
CCCOc1ccc(-c2nnn(CC(=O)c3c[nH]c4ccccc34)n2)cc1 | 16 | -2 | 11 | 50* | 16 | 2 | 34 | -43 | -19
CCc1ccccc1NC(=O)N1CCCC(CCC(=O)N(C)CCc2ccccn2)C1 (stereo not given) | -2 | -1 | 25 | 36* | -1 | -1 | -9 | -11 | -7
CCc1nnc(NC(=O)CCN2C(=O)/C(=C/c3cc(OC)c(OC)c(OC)c3)SC2=S)s1 | 7 | -5 | 21 | 48* | 15 | 7 | 23 | -41 | 42*
Cc1ccc(N(CC(=O)N/N=C/c2cccs2)S(C)(=O)=O)cc1 | -7 | 5 | 7 | 29* | -6 | 1 | -9 | -54 | -25
COc1ccc(-c2ccc(C#N)c(SCC(=O)Nc3sc4c(c3C#N)CCC4)n2)cc1OC | 121 | 5 | 47* | 83* | 15 | 2 | 12 | -18 | 4
CCOC(=O)c1sc(NN=C(C(=O)OC)C(=O)OC)c(C(=O)OCC)c1C | -10 | 7 | 25 | 43* | 7 | 3 | 11 | 34 | 4
O=C1NC(=S)SC1=Cc1cc(Br)ccc1O | 31 | -32 | 80* | 48* | / | / | 22 | 4 | 19
CCOc1ccc(Br)cc1C1=NN(C(C)=O)C(c2ccc([N+](=O)[O-])s2)O1 (stereo not given) | 10 | 5 | 0 | 3 | / | / | / | / | /
O=C(COc1ccc(/C=N/NC(=O)c2cc3ccccc3o2)cc1Br)Nc1ccccc1 | 125* | 4 | 23 | 118* | -1 | -6 | 41* | -105 | -15
Cc1ccc(CC(=O)N2CCN(c3ccc([N+](=O)[O-])cc3)CC2)cc1 | 3 | 4 | 4 | -4 | -3 | 6 | / | / | /
COc1cc(C(C)=O)ccc1OCC(O)CN1CCN(c2ccc(C)c(C)c2)CC1 (stereo not given) | -3 | -2 | -5 | -4 | 0 | 4 | / | / | /
COc1ccc(C2CC(c3cccc([N+](=O)[O-])c3)=NN2/C(C)=C/C(C)=O)cc1 (stereo not given) | 57* | / | 87* | 90* | / | / | 142* | -4 | 151*
Cc1ccc(O)c(/C=N/NC(=O)c2[nH]ncc2Br)c1 | 1 | 2 | -1 | -6 | -1 | -3 | / | / | /
N#Cc1cnc(SCC(=O)NNC(=O)COc2cccc3ccccc23)nc1N | 1 | 2 | 13 | 45* | 51* | 6 | 9 | 2 | 0
CCOC(=O)C1=C(C)Nc2nnnn2C1c1cccc(OC)c1OC (stereo not given) | 1 | 2 | 19 | + | 0 | 10 | 0 | -34 | -9
Cc1cccc(NC(=O)C(C)SCc2nc3sc4c(c3c(=O)[nH]2)CCCC4)n1 (stereo not given) | 9 | -2 | 17 | 48* | 18 | 0 | 35 | -19 | 24
COc1ccccc1C(=O)Nc1nnc(SCC(=O)Nc2ccc3c(c2)oc2ccccc23)s1 | 3 | 0 | 12 | 63* | 7 | 2 | 23 | -24 | -2
CC(C)c1nnc(SCC(=O)NC2CCCC2)n1C | -4 | -1 | 0 | -6 | 0 | 1 | / | / | /
CCCCCCCCCCCCCCCC(O)C[N+](C)(C)CCO (stereo not given) | 3 | 3 | 7 | 62* | / | / | 77* | 12 | -18
CC1CCCCC1NC(=O)COc1ncnc2sccc12 (stereo not given) | 7 | -2 | 1 | -4 | / | -2 | / | / | /
COC(=O)CSc1nc(N)c2c3c(sc2n1)CCCC3 | 1 | -1 | -2 | 4 | -6 | 3 | / | / | /
Cc1nc(N2N=C(c3ccc(Cl)cc3)CC2c2ccco2)sc1C(=O)N(C)C (stereo not given) | 2 | -1 | -1 | 16 | -2 | 8 | / | / | /
SMILES | CSN inh | IDE cell activ | HNF4A DNA FP | Rpn11 block | TPT1 inhibitor | IDE inh | Rpn11 inh conf | MMP-2 inh | Thrombin FP
Cc1ccc(Cl)cc1NC(=O)c1cc(S(=O)(=O)N2CCOCC2)cn1C | -3 | 1 | 4 | -2 | 5 | -2 | / | / | /
Cc1ccc(/C=C/C(=O)OCC(=O)NC(=O)NCc2ccco2)cc1 | -2 | 4 | -3 | -5 | / | -1 | / | / | /
Clc1ccc(CN2CCC(c3nc4ccc(Cl)cc4[nH]3)CC2)cc1 | 4 | -2 | 14 | 55* | 5 | 3 | 7 | -5 | 8
O=C(O)c1cccc2c1C(=O)c1ccc(N3CCCC3)cc1S2(=O)=O | 16 | -7 | 32 | 39 | / | 3 | / | / | /
CC(C)Nc1nc(NC(C)C)nc(Oc2ccc(=O)n(C)n2)n1 | 5 | -4 | 2 | -1 | -4 | 0 | / | / | /
CN1/C(=C\C(=S)NC(=O)c2cccc(Br)c2)C(C)(C)c2ccccc21 | 22 | -17 | 19 | 48* | 4 | 5 | 25 | 22 | 9
Cc1ccc(NC(=O)CS(=O)CC(=O)Nc2cnc3ccccc3c2)cc1Cl (stereo not given) | 1 | 0 | 3 | 49* | -1 | 7 | 10 | -28 | 21
Cc1ccc(S(=O)(=O)NCCC(=O)NCC(=O)Nc2c(C)cccc2C)cc1C | -4 | 3 | -4 | 2 | 0 | 0 | / | / | /
Cc1cc(NC(=O)CN2C(=O)/C(=C/c3cccc(Br)c3)SC2=S)no1 | -7 | 0 | 17 | 45* | 4 | -3 | 13 | -73 | -47
CCOC(=O)C1=C(c2ccccc2)NC(=S)NC1C (stereo not given) | 4 | 7 | 3 | 112* | -3 | 4 | -14 | -39 | -26
CN(C)c1nc(N)c([N+](=O)[O-])c(N2CCCCCC2)n1 | 1 | -1 | 4 | -5 | -2 | -3 | / | / | /
Cn1c(=O)c2cc(NC(=O)CCc3cccnc3)ccc2n1Cc1cccc(C(F)(F)F)c1 | 15 | / | 4 | 6 | / | / | / | / | /
O=C(CSc1nnc(CNC(=O)c2ccco2)o1)Nc1cccc(Cl)c1 | -1 | 2 | 3 | 1 | 2 | 6 | / | / | /
